The target of assay [1] is Mitogen-activated protein kinase 8 (Homo sapiens) (UniProt P45983). The assay can be described thus: Inhibition of JNK1 assessed as remaining enzyme activity at 3 uM relative to DMSO. The essentials:
(§1)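 Dundee kinase panel, radiometric: [γ-33P]ATP (800 cpm/pmol) at 5, 20 or 50 μM, at or below each kinase's ATP Km; 10 mM magnesium acetate; robotic, room temperature, 30 min. Reactions started with MgATP, stopped with orthophosphoric acid, spotted onto P81 filters. Inhibitor tested at a single concentration; mean % activity of duplicates relative to DMSO control.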

Assay [2] has as its target Mitogen-activated protein kinase 14 (Homo sapiens) (UniProt Q16539). The assay can be described thus: Inhibition of p38alpha assessed as remaining enzyme activity at 3 uM relative to DMSO.
Assay [3] deals with RAC-beta serine/threonine-protein kinase (Homo sapiens) (UniProt P31751). Kind of assay: Inhibition of PKBbeta assessed as remaining enzyme activity at 3 uM relative to DMSO. Put shortly: (§2)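 Radiometric kinase assay run robotically at room temperature for 30 min. Contained 10 mM magnesium acetate and [γ-33P]ATP (800 cpm/pmol) at 5, 20 or 50 μM, chosen per kinase to be at or below its ATP Km. Reactions were started with MgATP, stopped with orthophosphoric acid and spotted onto P81 filters. Result is mean % activity of duplicates at one inhibitor concentration versus DMSO control.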

In assay [4] the target is Serine/threonine-protein kinase Sgk1 (Homo sapiens) (UniProt O00141). The assay can be described thus: Inhibition of SGK1 assessed as remaining enzyme activity at 3 uM relative to DMSO.
The target of assay [5] is Serine/threonine-protein kinase D1 (Homo sapiens) (UniProt Q15139). The assay can be described thus: Inhibition of PKD1 assessed as remaining enzyme activity at 3 uM relative to DMSO.
Assay [6] concerns the target Serine/threonine-protein kinase Chk1 (Homo sapiens) (UniProt O14757). The assay can be described thus: Inhibition of CHK1 assessed as remaining enzyme activity at 3 uM relative to DMSO. Put shortly:
as §1

Assay [7] concerns the target Cyclin-dependent kinase 2 (Homo sapiens) (UniProt P24941). The assay can be described thus: Inhibition of CDK2 assessed as remaining enzyme activity at 3 uM relative to DMSO. Put shortly: as §1
Assay [8] addresses Serine/threonine-protein kinase Nek2 (Homo sapiens) (UniProt P51955). Kind of assay: Inhibition of NEK2alpha assessed as remaining enzyme activity at 3 uM relative to DMSO. The essentials:
as §2

For assay [9], the target named is SRSF protein kinase 1 (Homo sapiens) (UniProt Q96SB4). The assay can be described thus: Inhibition of SRPK1 assessed as remaining enzyme activity at 3 uM relative to DMSO.
For assay [10], the target named is Serine/threonine-protein kinase PAK 6 (Homo sapiens) (UniProt Q9NQU5). Kind of assay: Inhibition of PAK6 assessed as remaining enzyme activity at 3 uM relative to DMSO. Put shortly:
as §2

Assay [11] deals with Insulin receptor-related protein (Homo sapiens) (UniProt P14616). Kind of assay: Inhibition of IRR assessed as remaining enzyme activity at 3 uM relative to DMSO. The essentials: as §1
In assay [12] the target is Ephrin type-A receptor 2 (Homo sapiens) (UniProt P29317). Kind of assay: Inhibition of EPHA2 assessed as remaining enzyme activity at 3 uM relative to DMSO. The essentials: as §1
Assay [13] has as its target Mitogen-activated protein kinase kinase kinase kinase 2 (Homo sapiens) (UniProt Q12851). The assay can be described thus: Inhibition of GCK assessed as remaining enzyme activity at 3 uM relative to DMSO. Put shortly:
as §1

The target of assay [14] is Mitogen-activated protein kinase kinase kinase 9 (Homo sapiens) (UniProt P80192). Kind of assay: Inhibition of MLK1 assessed as remaining enzyme activity at 3 uM relative to DMSO. The essentials:
as §2

The target of assay [15] is Receptor tyrosine-protein kinase erbB-4 (Homo sapiens) (UniProt Q15303). The assay can be described thus: Inhibition of HER4 assessed as remaining enzyme activity at 3 uM relative to DMSO. The essentials: as §1
The target in assay [16] is Serine/threonine-protein kinase Nek11 (Homo sapiens) (UniProt Q8NG66). The assay can be described thus: Binding affinity to NEK11 assessed as percentage of kinase remaining bound to the bead at 1 uM by T7 phage display based binding assay. The essentials:
(§3)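 Competition binding assay run by a contract lab. Each kinase was expressed as a fusion to T7 phage, full-length for small kinases and catalytic domain for large ones. Phage were mixed with an immobilized known kinase inhibitor on streptavidin magnetic beads and with test compound at a single 1 μM. Kinase/phage still bound to the beads was quantified by qPCR and expressed as % of DMSO control.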

Another assay deals with Ephrin type-A receptor 8 (Homo sapiens, UniProt P29322). The assay can be described thus: Inhibition of EphA8 by [gamma33-P]ATP based assay.
For assay [17], the target named is Bone morphogenetic protein receptor type-1B (Homo sapiens) (UniProt O00238). The assay can be described thus: Binding affinity to BMPR1B assessed as percentage of kinase remaining bound to the bead at 1 uM by T7 phage display based binding assay. The essentials: as §3
Assay [18] deals with Protein-tyrosine kinase 6 (Homo sapiens) (UniProt Q13882). Kind of assay: Binding affinity to BRK assessed as percentage of kinase remaining bound to the bead at 1 uM by T7 phage display based binding assay. Put shortly: as §3
In assay [19] the target is Receptor tyrosine-protein kinase erbB-2 (Homo sapiens) (UniProt P04626). The assay can be described thus: Binding affinity to ERBB2 assessed as percentage of kinase remaining bound to the bead at 1 uM by T7 phage display based binding assay. The essentials: as §3
Assay [20] concerns the target Receptor tyrosine-protein kinase erbB-3 (Homo sapiens) (UniProt P21860). Kind of assay: Binding affinity to ERBB3 assessed as percentage of kinase remaining bound to the bead at 1 uM by T7 phage display based binding assay. The essentials: as §3
In assay [21] the target is Dual specificity tyrosine-phosphorylation-regulated kinase 2 (Homo sapiens) (UniProt Q92630). Kind of assay: Inhibition of DYRK2 assessed as remaining enzyme activity at 1 uM relative to DMSO. The essentials: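 Radiometric kinase assay run robotically at room temperature for 30 min, linear in time and enzyme. Conditions: 10 mM magnesium acetate, [γ-33P]ATP (800 cpm/pmol) at 5, 20 or 50 μM per kinase, at or below its ATP Km. Started with MgATP and stopped with orthophosphoric acid, then spotted on P81 filters. Reported as mean % activity of duplicates versus DMSO controls.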

Assay [22] addresses Serine/threonine-protein kinase Nek2 (Homo sapiens) (UniProt P51955). Kind of assay: Inhibition of NEK2alpha assessed as remaining enzyme activity at 1 uM relative to DMSO. Put shortly:
as §2

Assay [23] concerns the target Serine/threonine-protein kinase PAK 5 (Homo sapiens) (UniProt Q9P286). Kind of assay: Inhibition of PAK5 assessed as remaining enzyme activity at 1 uM relative to DMSO. The essentials: as §2
The target of assay [24] is Insulin-like growth factor 1 receptor (Homo sapiens) (UniProt P08069). The assay can be described thus: Inhibition of IGF-1R assessed as remaining enzyme activity at 1 uM relative to DMSO. The essentials: as §1
Assay [25] has as its target Ribosomal protein S6 kinase alpha-1 (Homo sapiens) (UniProt Q15418). The assay can be described thus: Inhibition of RSK1 assessed as remaining enzyme activity at 1 uM relative to DMSO.
Assay [26] addresses Serine/threonine-protein kinase Sgk1 (Homo sapiens) (UniProt O00141). Kind of assay: Inhibition of SGK1 assessed as remaining enzyme activity at 1 uM relative to DMSO.
For assay [27], the target named is Serine/threonine-protein kinase N2 (Homo sapiens) (UniProt Q16513). The assay can be described thus: Inhibition of PRK2 assessed as remaining enzyme activity at 1 uM relative to DMSO.
Assay [28] addresses MAP kinase-interacting serine/threonine-protein kinase 2 (Homo sapiens) (UniProt Q9HBH9). The assay can be described thus: Inhibition of MNK2 assessed as remaining enzyme activity at 1 uM relative to DMSO. Put shortly: as §2

Molecules are shown by their SMILES.

As usually defined, the IC50 is the midpoint of a concentration-inhibition curve.

Chain of Serine/threonine-protein kinase Sgk1 (Homo sapiens) (O00141 whole entry): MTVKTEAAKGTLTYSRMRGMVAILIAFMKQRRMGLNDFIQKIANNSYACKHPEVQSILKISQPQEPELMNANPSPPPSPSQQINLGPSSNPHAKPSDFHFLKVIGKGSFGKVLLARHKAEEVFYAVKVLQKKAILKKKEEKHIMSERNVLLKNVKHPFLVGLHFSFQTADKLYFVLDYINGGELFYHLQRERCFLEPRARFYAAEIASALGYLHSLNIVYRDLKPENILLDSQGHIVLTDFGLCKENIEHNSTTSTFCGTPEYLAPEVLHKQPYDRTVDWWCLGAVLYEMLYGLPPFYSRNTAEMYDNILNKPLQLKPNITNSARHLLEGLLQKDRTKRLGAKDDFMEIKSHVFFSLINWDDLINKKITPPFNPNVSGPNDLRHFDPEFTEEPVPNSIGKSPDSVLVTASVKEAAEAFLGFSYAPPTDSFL
Chain of Serine/threonine-protein kinase Nek2 (Homo sapiens) (P51955 whole entry): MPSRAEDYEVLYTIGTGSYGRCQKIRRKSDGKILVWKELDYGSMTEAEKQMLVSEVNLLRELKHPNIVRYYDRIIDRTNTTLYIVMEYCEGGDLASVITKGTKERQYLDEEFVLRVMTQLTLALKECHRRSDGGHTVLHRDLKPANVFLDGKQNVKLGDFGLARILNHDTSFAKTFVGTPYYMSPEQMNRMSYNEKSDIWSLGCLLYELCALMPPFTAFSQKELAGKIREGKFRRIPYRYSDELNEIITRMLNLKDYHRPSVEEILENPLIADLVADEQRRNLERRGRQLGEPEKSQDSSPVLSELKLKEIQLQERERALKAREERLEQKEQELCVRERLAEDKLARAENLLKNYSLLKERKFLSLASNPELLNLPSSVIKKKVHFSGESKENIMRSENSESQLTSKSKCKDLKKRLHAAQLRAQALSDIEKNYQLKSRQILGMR
Chain of Mitogen-activated protein kinase 14 (Homo sapiens) (Q16539 whole entry): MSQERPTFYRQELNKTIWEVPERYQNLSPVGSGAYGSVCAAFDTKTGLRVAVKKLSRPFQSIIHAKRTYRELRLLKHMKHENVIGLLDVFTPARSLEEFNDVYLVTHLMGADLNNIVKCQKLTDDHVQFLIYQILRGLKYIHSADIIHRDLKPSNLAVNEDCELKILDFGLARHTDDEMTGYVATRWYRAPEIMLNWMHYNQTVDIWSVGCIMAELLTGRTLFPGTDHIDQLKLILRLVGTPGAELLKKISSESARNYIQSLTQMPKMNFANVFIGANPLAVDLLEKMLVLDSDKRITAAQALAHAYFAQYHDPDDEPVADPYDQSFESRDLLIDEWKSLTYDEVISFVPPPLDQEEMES
Chain of Receptor tyrosine-protein kinase erbB-3 (Homo sapiens) (P21860 whole entry): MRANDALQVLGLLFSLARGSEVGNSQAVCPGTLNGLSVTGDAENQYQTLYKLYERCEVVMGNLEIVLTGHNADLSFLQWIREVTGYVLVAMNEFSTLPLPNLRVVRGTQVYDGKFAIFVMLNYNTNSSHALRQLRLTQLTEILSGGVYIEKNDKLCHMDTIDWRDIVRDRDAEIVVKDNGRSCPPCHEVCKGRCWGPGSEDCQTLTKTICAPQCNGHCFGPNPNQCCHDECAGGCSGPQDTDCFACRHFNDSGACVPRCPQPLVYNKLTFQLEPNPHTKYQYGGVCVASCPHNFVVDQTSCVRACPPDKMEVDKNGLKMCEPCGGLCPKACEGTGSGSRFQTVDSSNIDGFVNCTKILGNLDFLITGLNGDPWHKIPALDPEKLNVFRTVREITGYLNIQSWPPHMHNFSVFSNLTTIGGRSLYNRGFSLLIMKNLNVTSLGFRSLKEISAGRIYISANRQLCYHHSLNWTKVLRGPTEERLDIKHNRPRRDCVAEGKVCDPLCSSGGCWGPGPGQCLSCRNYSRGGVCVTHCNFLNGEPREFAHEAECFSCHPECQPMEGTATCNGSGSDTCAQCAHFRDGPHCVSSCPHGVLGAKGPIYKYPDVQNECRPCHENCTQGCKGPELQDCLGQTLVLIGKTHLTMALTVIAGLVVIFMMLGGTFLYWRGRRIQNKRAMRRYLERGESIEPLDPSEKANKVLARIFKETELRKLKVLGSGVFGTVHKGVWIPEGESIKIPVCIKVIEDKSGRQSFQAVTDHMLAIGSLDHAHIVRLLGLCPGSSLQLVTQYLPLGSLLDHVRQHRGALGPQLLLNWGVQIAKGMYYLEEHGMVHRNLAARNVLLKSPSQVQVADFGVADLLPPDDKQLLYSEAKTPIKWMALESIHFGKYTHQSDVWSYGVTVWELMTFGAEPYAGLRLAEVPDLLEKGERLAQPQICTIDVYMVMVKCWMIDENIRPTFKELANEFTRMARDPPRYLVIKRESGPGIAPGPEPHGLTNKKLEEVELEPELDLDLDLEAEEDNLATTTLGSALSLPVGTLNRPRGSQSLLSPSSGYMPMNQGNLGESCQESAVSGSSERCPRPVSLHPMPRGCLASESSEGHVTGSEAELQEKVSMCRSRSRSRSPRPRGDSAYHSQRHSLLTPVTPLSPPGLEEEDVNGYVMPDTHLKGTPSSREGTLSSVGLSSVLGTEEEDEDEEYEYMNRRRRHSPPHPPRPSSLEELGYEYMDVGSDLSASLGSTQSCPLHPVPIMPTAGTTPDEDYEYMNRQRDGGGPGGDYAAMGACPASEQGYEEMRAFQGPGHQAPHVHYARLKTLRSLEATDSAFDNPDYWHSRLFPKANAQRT
Chain of Serine/threonine-protein kinase Chk1 (Homo sapiens) (O14757 whole entry): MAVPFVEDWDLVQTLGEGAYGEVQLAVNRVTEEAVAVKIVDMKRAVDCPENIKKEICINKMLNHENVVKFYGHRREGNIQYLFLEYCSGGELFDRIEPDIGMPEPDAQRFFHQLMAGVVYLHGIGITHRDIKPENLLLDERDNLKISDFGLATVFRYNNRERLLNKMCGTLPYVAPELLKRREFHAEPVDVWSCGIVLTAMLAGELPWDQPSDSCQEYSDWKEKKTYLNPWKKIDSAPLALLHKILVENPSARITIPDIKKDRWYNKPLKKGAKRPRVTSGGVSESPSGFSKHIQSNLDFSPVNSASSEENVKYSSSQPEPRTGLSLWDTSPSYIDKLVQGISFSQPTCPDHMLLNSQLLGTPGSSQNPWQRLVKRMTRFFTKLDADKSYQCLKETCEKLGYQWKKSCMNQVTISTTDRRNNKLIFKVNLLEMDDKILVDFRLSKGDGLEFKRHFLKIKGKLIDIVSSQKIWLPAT
Chain of Ribosomal protein S6 kinase alpha-1 (Homo sapiens) (Q15418 whole entry): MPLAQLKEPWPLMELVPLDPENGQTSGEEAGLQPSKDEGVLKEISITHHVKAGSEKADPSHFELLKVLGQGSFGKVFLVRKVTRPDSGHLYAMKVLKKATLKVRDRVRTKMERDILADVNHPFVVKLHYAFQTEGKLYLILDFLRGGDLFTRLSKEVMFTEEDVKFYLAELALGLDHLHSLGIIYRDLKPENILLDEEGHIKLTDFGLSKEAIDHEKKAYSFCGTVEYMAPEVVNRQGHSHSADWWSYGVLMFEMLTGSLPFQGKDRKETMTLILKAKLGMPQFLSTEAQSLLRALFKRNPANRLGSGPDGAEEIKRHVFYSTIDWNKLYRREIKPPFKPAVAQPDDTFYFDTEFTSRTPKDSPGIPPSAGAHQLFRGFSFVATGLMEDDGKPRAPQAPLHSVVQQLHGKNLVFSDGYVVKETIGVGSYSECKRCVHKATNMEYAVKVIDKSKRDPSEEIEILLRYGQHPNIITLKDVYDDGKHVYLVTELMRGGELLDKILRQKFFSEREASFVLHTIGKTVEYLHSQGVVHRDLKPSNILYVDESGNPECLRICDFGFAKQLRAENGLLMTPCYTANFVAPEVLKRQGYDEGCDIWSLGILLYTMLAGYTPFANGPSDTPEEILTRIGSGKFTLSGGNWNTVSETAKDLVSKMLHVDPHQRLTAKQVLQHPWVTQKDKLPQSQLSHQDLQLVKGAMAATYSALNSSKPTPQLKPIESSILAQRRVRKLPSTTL
Chain of Ephrin type-A receptor 2 (Homo sapiens) (P29317 whole entry): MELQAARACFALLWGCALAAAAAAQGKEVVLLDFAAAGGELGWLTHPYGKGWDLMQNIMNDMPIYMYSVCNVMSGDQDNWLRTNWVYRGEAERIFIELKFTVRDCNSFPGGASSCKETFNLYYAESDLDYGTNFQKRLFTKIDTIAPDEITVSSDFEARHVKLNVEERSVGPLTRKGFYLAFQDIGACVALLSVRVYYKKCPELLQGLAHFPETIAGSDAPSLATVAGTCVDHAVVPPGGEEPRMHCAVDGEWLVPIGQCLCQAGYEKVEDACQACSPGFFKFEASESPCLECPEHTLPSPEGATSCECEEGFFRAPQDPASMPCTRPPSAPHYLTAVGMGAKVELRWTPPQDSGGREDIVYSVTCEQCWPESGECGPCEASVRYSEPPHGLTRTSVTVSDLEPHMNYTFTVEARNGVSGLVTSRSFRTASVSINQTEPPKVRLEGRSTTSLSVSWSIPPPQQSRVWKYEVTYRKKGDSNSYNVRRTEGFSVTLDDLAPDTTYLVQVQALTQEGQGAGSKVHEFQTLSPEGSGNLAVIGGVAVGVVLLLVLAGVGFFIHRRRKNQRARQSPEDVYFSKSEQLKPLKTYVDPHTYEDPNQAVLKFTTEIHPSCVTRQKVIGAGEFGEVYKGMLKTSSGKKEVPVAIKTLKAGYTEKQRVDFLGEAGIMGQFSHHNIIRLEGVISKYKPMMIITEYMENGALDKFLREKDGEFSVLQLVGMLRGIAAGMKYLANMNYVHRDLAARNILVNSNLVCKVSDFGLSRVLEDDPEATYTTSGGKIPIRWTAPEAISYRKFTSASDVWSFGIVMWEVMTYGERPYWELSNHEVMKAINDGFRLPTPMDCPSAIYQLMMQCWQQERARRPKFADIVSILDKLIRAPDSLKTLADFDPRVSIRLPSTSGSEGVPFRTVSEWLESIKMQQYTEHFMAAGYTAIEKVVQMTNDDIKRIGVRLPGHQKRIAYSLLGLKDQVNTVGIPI

Take `COc1ccccc1-n1c(-c2ccccc2C)cn2c3c(=O)[nH]c(=O)n(C)c3nc12`: the Activity in assay [1] was found to be 106%; in [2], 87%; in [3], 104%; in assay [4], 124%; in assay [5], 100%; in assay [6] it was 93%. For the same compound, the Activity came out at 97% in assay [7]; 102% in assay [8]; 78% in assay [9]; 90% in [10]; 110% in [11]; 10% in assay [12]. Also, the values for the Activity in assay [13], in [14] and in assay [15] were 109%, 85% and 45%, respectively.
On to `COc1ccccc1-n1c(-c2cc(O)ccc2C)cn2c3c(=O)[nH]c(=O)n(C)c3nc12`, for which the Activity in [16] came out at 67%; in assay [17] it was 0.9%; in assay [18], 12%; in [19], 27%; in assay [20], 78%; in assay [21], 86%. In addition, the Activity in [22] was 123%; in assay [23] it was 94%; in assay [24], 94%; in assay [25], 88%; in [26], 78%; in assay [27], 93%. Besides, in assay [28], the Activity was determined as 74%. The half-inhibitory concentration (IC50) at Ephrin type-A receptor 8 was 4.5 nM.
